Assay outcomes deposited in PubChem by several laboratories.
PMI act: activators of human PMI, primary screen, biochemical, fluorescence intensity, near-Km mannose 6-phosphate; purified human PMI, coupled resazurin fluorescence, 20 min; stronger effect = higher value; 1 = vehicle control, 0 substrate-free wells; activation factor at 20 µM; actives 0.005% (n = 190,000); Mannose-6-phosphate isomerase (Homo sapiens), P34949;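 active means activation factor of 2 or more at 20 µM, relative to plate controls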
Target sequence (P34949 whole entry, looked up): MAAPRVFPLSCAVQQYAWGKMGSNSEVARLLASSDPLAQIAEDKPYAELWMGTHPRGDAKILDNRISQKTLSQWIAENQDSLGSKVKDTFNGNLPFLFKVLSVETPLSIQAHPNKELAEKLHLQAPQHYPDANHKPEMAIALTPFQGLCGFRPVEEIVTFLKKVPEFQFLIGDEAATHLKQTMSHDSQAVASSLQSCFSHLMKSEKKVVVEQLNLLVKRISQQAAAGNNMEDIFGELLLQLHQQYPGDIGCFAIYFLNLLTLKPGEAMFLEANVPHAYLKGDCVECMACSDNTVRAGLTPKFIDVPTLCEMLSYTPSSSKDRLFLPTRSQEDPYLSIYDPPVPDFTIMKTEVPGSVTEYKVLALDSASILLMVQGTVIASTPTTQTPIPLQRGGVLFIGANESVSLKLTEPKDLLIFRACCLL
Diaph act CS: compounds boosting diaphorase resazurin reduction – biochemical, uHTS, resorufin fluorescence, counter-screen for diaphorase-coupled primary assays, primary screen | Diaphorase/resazurin coupled assay, 16 min; stronger effect = higher value; 1 = vehicle wells, 0 = NADH-free wells | activation factor at 20 µM | actives 0.005% (n = 190,000) | AID 1229, 2008;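 active means diaphorase activity raised at least twofold by the compound at 20 µM; inactive means activation factor below 2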
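Test system: Clostridium kluyveri diaphorase, purified enzyme; input: enzyme 0.07 U/mL final; buffer or medium: 50 mM HEPES pH 7.4 with 4.542 mM MgCl2, 0.005% Tween 20; also added: 0.114 mM NADH and 0.1 mM resazurin, final amounts; schedule: 16 min enzyme reaction, ambient temperature; technique: fluorescence of resorufin, 544 nm excitation, 590 nm emission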
Lmaj promast: Leishmania major promastigote growth inhibition, primary screen | Leishmania major promastigotes, resazurin fluorescence viability | inhibition, % at 10 µM | actives 9% (n = 200,000) | AID 1063, 2008; in the data active means inhibition above about 50%;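 further: promastigotes grown with compound for 44 hours at 28 °C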
WT yeast gro inh: growth inhibition of WT strain, primary screen, mitochondrial fusion inhibitor project, WT and mutant strains, chemical genetic; mitochondrial fusion phenotypic screen; inhibition, % at 10 µM; actives 2.1% (n = 190,000); in the data active means inhibition above about 58%; tested in S. cerevisiae
PMI act satM6P: human PMI activators, high substrate, primary screen, biochemical, fluorescence intensity, near-saturating mannose 6-phosphate; coupled PMI enzyme assay, resazurin fluorescence, 20 min; stronger effect = higher value; 1 = untreated enzyme, 0 = substrate-free blank; activation factor at 20 µM; actives 0.34% (n = 190,000); AID 1216, 2008;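 active means activation factor of 2 or more at 20 µM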
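Test system: human PMI in coupled enzyme assay; Input: PMI at 15 ng/mL final; Medium: HEPES buffer, pH 7.4; Schedule: 20 min incubation at room temperature; Technique: resorufin fluorescence at Ex 544/Em 590 nm; Compound: 20 µM single dose; Probe or stimulus: Near-saturating mannose-6-phosphate, 1.0 mM.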
* marks the source's active call; other numbers are inactive results; . = not tested or not shown. This is a sample that favours compounds with a hit; in the whole collection about 10% have one here.

SMILES	PMI act	Diaph act CS	Lmaj promast	WT yeast gro inh	PMI act satM6P
CCOC(=O)C1(CCCc2ccccc2)CCN(C(=O)C(C)n2cncn2)CC1 (stereo not given)	0.8	0.8	1	-2	0.8
Clc1ccc(CN2CCN(/N=C/c3ccco3)CC2)cc1	0.9	0.9	-1	-2	0.9
CCN(CC)CCOC(=O)c1cccc(OC)c1	0.9	0.9	-5	-2	1
CNS(=O)(=O)c1ccc2c(c1)oc(=O)c1cc(S(=O)(=O)NC)ccc12	1.2	0.9	-4	-8	1.1
CCCn1c(SCC(=O)c2c(C)[nH]c(C)c2C(=O)OCC)nc2ccccc21	0.9	0.8	64*	14	0.8
Cc1ccc2[nH]c3c(N4CCN(Cc5ccc6c(c5)OCO6)CC4)ncnc3c2c1	0.9	0.9	62*	-7	1
COc1ccc(N2CCN(C(CNC(=O)C(=O)NCc3ccncc3)c3ccco3)CC2)cc1 (stereo not given)	1	0.9	4	2	0.9
CN(C)c1ccc(C2SCCN2C(=O)c2ccc([N+](=O)[O-])cc2)cc1 (stereo not given)	1.1	1	-1	44	1.1
CC(C)Nc1nc(NC(C)C)nc(SCC(N)=O)n1	1	1	-7	-23	1
Cc1cccc(-c2nnc(SCc3ccccc3)o2)c1	0.9	0.8	-7	65*	0.9
O=C(Nc1ccc(Cl)cc1)c1csc(Cc2ccccc2)n1	0.9	0.8	0	74*	0.8
CCn1c(NC(=O)c2ccc(F)cc2)c2ccccc2nc1=O	0.9	0.8	3	58*	0.9
COC(CNc1cc(=O)oc2ccccc12)OC	1.1	0.9	-1	-5	1.1
Cn1c(=O)c(=O)n(C)c2cc([N+](=O)[O-])c([N+](=O)[O-])cc21	1.3	0.8	80*	3	0.9
Nc1ccc(N2CCN(c3cccc(Cl)c3)CC2)cc1	1	1.1	89*	29	0.9
Cc1ccc(NS(=O)(=O)c2ccc(C)c(NC(=O)COc3ccccc3)c2)c(C)c1	0.8	0.8	16	58*	1
COc1cc(C(C)=O)ccc1Oc1ncnc2c1cnn2-c1cccc(Cl)c1	1.1	1	52*	1	1
Cn1c(=O)oc2cc(S(=O)(=O)Nc3cccc4c3CCCC4)ccc21	0.9	0.8	-1	-9	0.8
O=C(c1cccc(C(F)(F)F)c1)C1CCCN(Cc2cccc(OCCO)c2)C1 (stereo not given)	0.9	0.9	8	8	1
Cc1ccccc1NC(=O)Cc1nc(CSc2nnc(-c3ccc4c(c3)OCO4)o2)cs1	1	1	86*	-9	1
Cc1ccc(NC(=O)c2[nH]cnc2C(=O)NN)cc1	1.1	0.9	-6	-3	0.9
CCCC(=O)NC(c1cccs1)c1cc(Cl)c2cccnc2c1O (stereo not given)	0.9	0.7	99*	0	0.6
CN1CCOC(=O)/C1=N/Nc1cc(Cl)ccc1Cl	1.2	0.9	25	21	1
OCC1(Cc2cccc(C(F)(F)F)c2)CCN(Cc2cc3ccccc3o2)CC1	0.9	0.8	84*	43	0.9
CC(C)NC(=S)N=Nc1c(O)[nH]c2ccc(C(C)C)cc12	0.9	0.9	91*	13	0.9
SMILES	PMI act	Diaph act CS	Lmaj promast	WT yeast gro inh	PMI act satM6P
CC(C)[C@H](NC(=O)c1ccccc1)C(=O)OCC(=O)NCCC1=CCCCC1	1.1	0.9	59*	-2	1.1
CC(C(=O)NC1CCCc2ccccc21)N1CCN(c2ccc(F)cc2)CC1 (stereo not given)	0.9	0.9	70*	19	1
CC(NC(=O)Nc1ccc(Cl)c(Cl)c1)C(c1ccccc1)N1CCOCC1 (stereo not given)	0.7	0.8	31	75*	0.8
Cc1ccccc1Oc1nc2c(C)cccn2c(=O)c1/C=C(\C#N)C(=O)Nc1c(C)n(C)n(-c2ccccc2)c1=O	1	1	10	-1	1.1
CCOc1ccc(C(=O)NCC(=O)OCC(=O)Nc2ccc(C)c(S(=O)(=O)N(C)C)c2)cc1	0.9	0.7	-2	-10	0.9
Cc1cc(C)c2nc3nc(C)c(C)cc3c(N)c2c1	0.8	1	100*	33	0.7
Cc1c(Cl)cccc1NC(=S)NCCC(C)C	0.9	0.9	17	48	0.9
Cc1ccccc1NC(=O)c1ccc(Cl)c(NC(=O)c2ccncc2)c1	1.1	1	-13	4	1
COc1cc(CNCc2ccccn2)ccc1OCc1cccc(Cl)c1	1.2	1.3	99*	-5	1.2
CCCCn1c(CN2CCN(C)CC2)nc2ccccc21	1.2	1.2	61*	-6	1.2
COCCNC(=O)C(OC(=O)c1cc2oc(C)cc2n1C)C(C)C (stereo not given)	0.9	1.1	40	8	1
Cc1c(CCOC(=O)c2cc([N+](=O)[O-])cc([N+](=O)[O-])c2)sc[n+]1CC(=O)c1ccc(Br)cc1	0.8	1	100*	36	0.8
c1ccc2c(c1)CCN(c1ncnc3c1[nH]c1ccccc13)C2	0.9	0.8	.	72*	0.9
COc1cccc(/C=N/NC(=O)c2cc3cc([N+](=O)[O-])ccc3s2)c1O	1.2	1	100*	9	1.4
Cc1ccc(C)c(N=Nc2nc3ccccc3n2C)c1	1.3	1	83*	82*	2.2*
CCCCNC(=O)c1sc(=S)n2c1[nH]c(=O)c1ccccc12	0.8	0.3	-8	-7	0.9
C[C@@H](C[C@@H](O)[C@H](O)C(C)(C)O)[C@@H]1CC[C@]2(C)C3=CC[C@H]4C(C)(C)C(=O)CC[C@]4(C)[C@H]3CC[C@@]12C	0.9	0.8	92*	60*	0.9
Cc1ccc(N2CC(C(=O)Nc3ccc(C)c(S(=O)(=O)N(C)C)c3)CC2=O)cc1 (stereo not given)	1.2	1.1	4	4	1.1
COC(=O)c1ccc(C)c(NS(=O)(=O)c2ccc3c(c2)OCCO3)c1	0.8	0.9	100*	20	0.8
COc1ccc(C2C(C#N)=C(N)Oc3c2ccc2cccnc32)cc1OC (stereo not given)	0.9	1	5	4	0.7
